From ChEMBL document CHEMBL3352372, “Design, synthesis and 3D-QSAR studies of new diphenylamine containing 1,2,4-triazoles as potential antitubercular agents” (Eur J Med Chem, 2014)
≈ marks a conversion by molar mass, not a printed value.

Key:
[1] = test system: Mycobacterium tuberculosis; experiment: Antitubercular activity Mycobacterium tuberculosis H37Rv assessed as growth inhibition after 30 days by agar microdilution method; type: functional
Method in brief: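 M. tuberculosis H37Rv (ATCC 27294) grown on L-J medium, harvested in 0.85% saline with 0.05% Tween-80. Compounds, from a DMSO stock, were added as twofold dilutions to Middlebrook 7H10 agar with OADC in tubes. After 30 days of incubation, tubes were compared with untreated H37Rv control tubes. The lowest concentration giving complete inhibition of colonies was reported.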

Bacillus spizizenii = experiment: Antibacterial activity Bacillus Bacillus subtilis ATCC 6633 assessed as growth inhibition after 24 hrs by twofold serial dilution technique; type: functional; conditions: ATCC 6633, 24 h
Method in brief: (§1)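 Tube twofold serial dilution of compounds dissolved in DMSO, under aseptic conditions. Solvent, growth (negative) and drug (ampicillin) controls were run alongside. Tubes were incubated 24 h at 37 °C. MIC was taken as the lowest concentration giving apparent complete inhibition of growth. Strains were first screened by cup plate method.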

Staphylococcus aureus = experiment: Antibacterial activity Staphylococcus aureus ATCC-25923 assessed as growth inhibition after 24 hrs by twofold serial dilution technique; type: functional; conditions: ATCC-25923, 24 h; method in brief: as §1
[2] = Cytotoxicity against african green monkey Vero cells after 72 hrs by MTT assay; type: cell-based; conditions: chlorocebus sabaeus
Method in brief: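 After media removal and a PBS wash, dilutions were added with DMSO control, then incubated 72 h at 37 °C, 5% CO2. Cells were washed, given MTT for 3 h in the dark, and solubilized in DMSO 1–2 h. CC50 was extrapolated from plotted % inhibition (100 − % viability) against concentration.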

[3] = Cytotoxicity against human HepG2 cells after 72 hrs by MTT assay; type: cell-based
Escherichia coli = experiment: Antibacterial activity Escherichia coli ATCC-25922 assessed as growth inhibition after 24 hrs by twofold serial dilution technique; type: functional; conditions: ATCC-25922, 24 h; method in brief: as §1
Pseudomonas aeruginosa = experiment: Antibacterial activity Pseudomonas aeruginosa ATCC-27853 assessed as growth inhibition after 24 hrs by twofold serial dilution technique; type: functional; conditions: ATCC-27853, 24 h; method in brief: as §1
[4] = test system: Mycobacterium tuberculosis; experiment: Antitubercular activity Mycobacterium tuberculosis H37Rv assessed as growth inhibition after 5 days by MABA method; type: functional; conditions: for MIC: Mycobacterium tuberculosis, H37Rv, 120 h
Method in brief: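 Log-phase H37Rv was diluted to a final OD550 of 0.05 in Middlebrook 7H9 broth, and compounds in DMSO were added in 96-well plates. After a further 24 h at 37 °C/5% CO2, fluorescence was read (ex 544 nm, em 590 nm). Inhibition was scored against the untreated control, with >90% inhibition counted as active in the initial screen.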

Row | SMILES | MIC [1] [µM] | MIC (Bacillus spizizenii) [µM] | MIC (Staphylococcus aureus) [µM] | CC50 at 72 h [2] [µM] | CC50 at 72 h [3] [µM] | MIC (Escherichia coli) [µM] | MIC (Pseudomonas aeruginosa) [µM] | -logMIC [4] | MIC [4] [µM]
1 | S=c1n(CN2CCOCC2)nc(Cc2ccccc2Nc2c(Cl)cccc2Cl)n1/N=C/c1ccccc1 | 0.2 (≈ 0.111 µg/mL) | 6.25 (≈ 3.46 µg/mL) | 6.25 (≈ 3.46 µg/mL) | > 300 | > 300 | 12.5 (≈ 6.92 µg/mL) | 12.5 (≈ 6.92 µg/mL) | 6.699 | 0.2 (≈ 0.111 µg/mL)
2 | COc1ccc(/C=N/n2c(Cc3ccccc3Nc3c(Cl)cccc3Cl)nn(CN3CCOCC3)c2=S)cc1 | 6.25 (≈ 3.65 µg/mL) | 12.5 (≈ 7.29 µg/mL) | 6.25 (≈ 3.65 µg/mL) | > 300 | > 300 | 6.25 (≈ 3.65 µg/mL) | 12.5 (≈ 7.29 µg/mL) | 5.204 | 6.25 (≈ 3.65 µg/mL)
3 | COc1ccc(/C=N/n2c(Cc3ccccc3Nc3c(Cl)cccc3Cl)nn(CN3CCOCC3)c2=S)cc1OC | 6.25 (≈ 3.83 µg/mL) | 12.5 (≈ 7.67 µg/mL) | 12.5 (≈ 7.67 µg/mL) | > 300 | 282 | 6.25 (≈ 3.83 µg/mL) | 12.5 (≈ 7.67 µg/mL) | 5.204 | 6.25 (≈ 3.83 µg/mL)
4 | O=c1c2ccccc2nc2n(/N=C/c3ccco3)c(Cc3ccccc3Nc3c(Cl)cccc3Cl)nn12 | – | 12.5 (≈ 6.62 µg/mL) | 12.5 (≈ 6.62 µg/mL) | – | – | 12.5 (≈ 6.62 µg/mL) | 12.5 (≈ 6.62 µg/mL) | 4.602 | 25 (≈ 13.2 µg/mL)
5 | O=c1c2ccccc2nc2n(/N=C/c3ccccc3)c(Cc3ccccc3Nc3c(Cl)cccc3Cl)nn12 | 12.5 (≈ 6.74 µg/mL) | 12.5 (≈ 6.74 µg/mL) | 12.5 (≈ 6.74 µg/mL) | – | – | 12.5 (≈ 6.74 µg/mL) | 12.5 (≈ 6.74 µg/mL) | 4.903 | 12.5 (≈ 6.74 µg/mL)
6 | COc1ccc(/C=N/n2c(Cc3ccccc3Nc3c(Cl)cccc3Cl)nn(CN3CCCCC3)c2=S)cc1OC | 6.25 (≈ 3.82 µg/mL) | 25 (≈ 15.3 µg/mL) | 12.5 (≈ 7.64 µg/mL) | – | – | 25 (≈ 15.3 µg/mL) | 25 (≈ 15.3 µg/mL) | 4.903 | 12.5 (≈ 7.64 µg/mL)
7 | S=c1n(CN2CCOCC2)nc(Cc2ccccc2Nc2c(Cl)cccc2Cl)n1/N=C/c1cccs1 | 3.12 (≈ 1.75 µg/mL) | 12.5 (≈ 6.99 µg/mL) | 6.25 (≈ 3.5 µg/mL) | > 300 | 250 | 6.25 (≈ 3.5 µg/mL) | 12.5 (≈ 6.99 µg/mL) | 5.796 | 1.6 (≈ 0.895 µg/mL)
8 | S=c1n(CN2CCCCC2)nc(Cc2ccccc2Nc2c(Cl)cccc2Cl)n1/N=C/c1cccs1 | 12.5 (≈ 6.97 µg/mL) | 12.5 (≈ 6.97 µg/mL) | 12.5 (≈ 6.97 µg/mL) | – | – | 12.5 (≈ 6.97 µg/mL) | 12.5 (≈ 6.97 µg/mL) | 4.903 | 12.5 (≈ 6.97 µg/mL)
9 | S=c1n(CN2CCCCC2)nc(Cc2ccccc2Nc2c(Cl)cccc2Cl)n1/N=C/c1ccncc1 | 12.5 (≈ 6.91 µg/mL) | 25 (≈ 13.8 µg/mL) | 12.5 (≈ 6.91 µg/mL) | – | – | 25 (≈ 13.8 µg/mL) | 25 (≈ 13.8 µg/mL) | 4.903 | 12.5 (≈ 6.91 µg/mL)
10 | COc1ccc(C2SCC(=O)N2n2c(Cc3ccccc3Nc3c(Cl)cccc3Cl)n[nH]c2=S)cc1OC (centres undefined) | – | 100 (≈ 58.9 µg/mL) | 100 (≈ 58.9 µg/mL) | – | – | 100 (≈ 58.9 µg/mL) | 100 (≈ 58.9 µg/mL) | 4.301 | 50 (≈ 29.4 µg/mL)
11 | COc1ccc(/C=N/n2c(Cc3ccccc3Nc3c(Cl)cccc3Cl)nn3c(=O)c4ccccc4nc23)cc1OC | – | 25 (≈ 15 µg/mL) | 12.5 (≈ 7.49 µg/mL) | – | – | 25 (≈ 15 µg/mL) | 50 (≈ 30 µg/mL) | 4.602 | 25 (≈ 15 µg/mL)
12 | O=C1CSC(c2cccs2)N1n1c(Cc2ccccc2Nc2c(Cl)cccc2Cl)n[nH]c1=S (centres undefined) | – | 12.5 (≈ 6.68 µg/mL) | 12.5 (≈ 6.68 µg/mL) | – | – | 12.5 (≈ 6.68 µg/mL) | 12.5 (≈ 6.68 µg/mL) | 4.602 | 25 (≈ 13.4 µg/mL)
13 | COc1ccc(/C=N/n2c(Cc3ccccc3Nc3c(Cl)cccc3Cl)nn3c(=O)c4ccccc4nc23)cc1 | – | 25 (≈ 14.2 µg/mL) | 100 (≈ 56.9 µg/mL) | – | – | 100 (≈ 56.9 µg/mL) | 100 (≈ 56.9 µg/mL) | 4.602 | 25 (≈ 14.2 µg/mL)
